For experiment [1], the target named is T1, Caspase-8 (Homo sapiens, UniProt Q14790). In words: Inhibitory concentration against caspase-8 expressed in Escherichia coli. BL21(DE3) by fluorometric assay.
Experiment [2] deals with T2, Caspase-7 (Homo sapiens, UniProt P55210).
T2 sequence (P55210 whole entry): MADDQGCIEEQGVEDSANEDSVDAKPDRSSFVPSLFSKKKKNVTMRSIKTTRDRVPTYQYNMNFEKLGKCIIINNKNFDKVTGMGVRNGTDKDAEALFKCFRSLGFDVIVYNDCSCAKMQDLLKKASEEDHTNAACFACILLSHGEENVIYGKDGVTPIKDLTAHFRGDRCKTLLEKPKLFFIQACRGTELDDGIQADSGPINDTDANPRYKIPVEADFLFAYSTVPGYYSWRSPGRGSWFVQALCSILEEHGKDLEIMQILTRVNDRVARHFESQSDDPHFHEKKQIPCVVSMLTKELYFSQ
The experiment in a line: Inhibitory concentration against caspase-7 expressed in Escherichia coli. BL21(DE3) by fluorometric assay.

Experiment [3] addresses T3, Caspase-3 (Homo sapiens, UniProt P42574).
T3 sequence (P42574 whole entry): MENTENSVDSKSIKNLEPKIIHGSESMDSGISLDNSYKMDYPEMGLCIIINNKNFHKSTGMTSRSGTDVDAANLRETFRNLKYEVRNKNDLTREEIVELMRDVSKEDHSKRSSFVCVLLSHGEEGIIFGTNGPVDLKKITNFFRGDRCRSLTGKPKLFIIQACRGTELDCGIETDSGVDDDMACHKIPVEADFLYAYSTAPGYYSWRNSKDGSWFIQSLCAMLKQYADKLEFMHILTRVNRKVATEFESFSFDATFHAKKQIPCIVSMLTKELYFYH
The experiment in a line: Inhibitory concentration against caspase-3 expressed in Escherichia coli. BL21(DE3) by fluorometric assay.

In experiment [4] the target is T1, Caspase-8. In words: Binding affinity against caspase-8 expressed in Escherichia coli. BL21(DE3) by fluorometric assay. In short, it runs like this:
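E. coli-expressed active caspase-8, titrated with Z-VAD-FMK, 25-50 nM, with 40 µM Ac-IETD-AFC in 10 mM phosphate buffer (pH 7.5), 10 mM NaCl. Fluorescence at ex 405 / em 505 nm, followed kinetically over 30 min at room temperature. Ki from Lineweaver-Burk double-reciprocal analysis over varied substrate concentrations, assuming competitive inhibition.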

Bounds are passed on as bounds.

T1 sequence (Q14790 217-374 limits assumed): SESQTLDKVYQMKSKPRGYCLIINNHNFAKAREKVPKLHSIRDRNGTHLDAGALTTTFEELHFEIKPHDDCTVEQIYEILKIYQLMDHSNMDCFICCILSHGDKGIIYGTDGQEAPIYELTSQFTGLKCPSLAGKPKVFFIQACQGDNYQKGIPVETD
T1 sequence (Q14790 385-479 limits assumed): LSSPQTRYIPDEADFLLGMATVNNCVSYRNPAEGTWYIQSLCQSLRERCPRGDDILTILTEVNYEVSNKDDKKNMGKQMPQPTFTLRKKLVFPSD

For `O=C(Sc1cccs1)c1csc(C2COc3ccccc3O2)n1` (configuration not stated), the results for the half-maximal inhibitory concentration (IC50) in experiment [1] and in experiment [2] were 62 µM and over 200 µM, respectively.
As to `Cc1nc(C2COc3ccccc3O2)sc1C(=O)O` (configuration not stated), the values for the IC50 in experiment [1], in experiment [3] and in experiment [2] were over 200 µM, 128 µM and over 200 µM, respectively.
`O=C(c1csc(C2COc3ccccc3O2)n1)N1CCOCC1` (configuration not stated): the IC50 – broadly, the concentration needed to halve the response being measured – in experiment [1] is over 200 µM; in experiment [3], 150 µM; in experiment [2], over 200 µM.
As for `O=C(O)c1csc(C2COc3ccccc3O2)n1` (configuration not stated), the half-maximal inhibitory concentration (IC50) was 75 µM in experiment [1], over 200 µM in experiment [3] and 170 µM in experiment [2].
The corresponding values for `CN(C)C(=O)c1csc(C2COc3ccccc3O2)n1` (configuration not stated) are over 200 µM, 129 µM and over 200 µM.
On to `CCOC(=O)c1csc(C2COc3ccccc3O2)n1` (configuration not stated), for which the inhibition constant (Ki) – broadly, the dissociation constant of the complex between target and ligand, obtained from inhibition or displacement – in experiment [4] was determined as 30 µM. That is a double-digit micromolar value.
As for `O=C(Oc1ccccc1)c1csc(C2COc3ccccc3O2)n1` (configuration not stated), the values for the half-inhibitory concentration (IC50) in experiment [1] and in experiment [2] were 60 µM and over 200 µM, respectively.
In the same order, the values of `O=C(Oc1ccc(Cl)cc1)c1csc(C2COc3ccccc3O2)n1` (configuration not stated) are over 200 µM and over 200 µM.
Consider `FC(F)(F)c1cccc(-c2csc(C3COc4ccccc4O3)n2)c1` (configuration not stated), for which, in experiment [4], the Ki came to 2.7 µM.
With `O=C(NCc1ccco1)c1csc(C2COc3ccccc3O2)n1` (configuration not stated), the concentration for half-maximal inhibition (IC50) in experiment [1] is 60 µM; in experiment [3], 133 µM; in experiment [2], over 200 µM.
With `CCOC(=O)c1ccc(N/C=C(\C#N)c2nc(-c3cc4cc([N+](=O)[O-])ccc4oc3=O)cs2)cc1`, in experiment [3], the IC50 is over 100 µM.
As to `CCOC(=O)c1sc(C2COc3ccccc3O2)nc1C` (configuration not stated), the IC50 in experiment [1] and in experiment [2] was over 200 µM throughout.
In experiment [3], `COc1ccc(N/C=C(\C#N)c2nc(-c3cc4cc([N+](=O)[O-])ccc4oc3=O)cs2)cc1` registered an IC50 of over 1000 µM.
